Legend:
Dipeptidyl peptidase 4 = Dipeptidyl peptidase 4 (Sus scrofa, UniProt P22411); assay: Drug metabolism in minipig plasma assessed as DDP-4-meditaed GLP1(9 to 37 residues) formation by measuring half life at 1 uM by LC-MS analysis; assay type: ADME; details: pig
Outline: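 Heparinized mini-pig plasma diluted 4:1 with 0.1 M PBS pH 7.4, pre-warmed 30 min at 37°C with peptide, then combined (1 uM final) and kept at 37°C. Aliquots taken at 5–300 min were quenched in 3 volumes methanol with internal standard, centrifuged and water-diluted. Analysed by ESI+ QTOF LC-MS against 20–2000 nM plasma calibrators, with %-remaining normalised to the 15 min sample; n = 3.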

[1] = molecular target: T1, Neuropeptide Y receptor type 2 (Homo sapiens, UniProt P49146); assay: Displacement of [125I]-PYY(1 to 36 residues) from human Y2R expressed in CHO cell membranes after 2 hrs by scintillation proximity assay
T1 sequence (P49146 whole entry): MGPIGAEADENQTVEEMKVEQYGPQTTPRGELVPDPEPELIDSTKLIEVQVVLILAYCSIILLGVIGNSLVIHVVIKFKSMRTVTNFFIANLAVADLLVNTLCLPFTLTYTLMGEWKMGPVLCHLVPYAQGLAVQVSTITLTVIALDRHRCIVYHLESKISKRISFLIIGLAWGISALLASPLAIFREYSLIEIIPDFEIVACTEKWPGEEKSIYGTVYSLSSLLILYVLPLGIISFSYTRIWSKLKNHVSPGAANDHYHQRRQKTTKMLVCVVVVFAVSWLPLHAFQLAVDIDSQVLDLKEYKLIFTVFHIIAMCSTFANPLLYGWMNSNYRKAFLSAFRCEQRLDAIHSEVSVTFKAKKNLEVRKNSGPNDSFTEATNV

[2] = molecular target: T1, Neuropeptide Y receptor type 2; assay: Activation of human Y2R expressed in HEK293 cells assessed as inhibition of isoproterenol-induced increase in intracellular cAMP levels by calcium 5 dye-based FLIPR assay; assay type: functional, cell-based
[3] = Displacement of [125I]-PYY(1 to 36 residues) from mouse Y2R expressed in HEK293 cell membranes after 2 hrs by scintillation proximity assay
[4] = molecular target: T2, Neuropeptide Y receptor type 1 (Homo sapiens, UniProt P25929); assay: Activation of human Y1R expressed in HEK293 cells assessed as inhibition of isoproterenol-induced increase in intracellular cAMP levels by calcium 5 dye-based FLIPR assay; assay type: functional, cell-based
T2 sequence (P25929 whole entry): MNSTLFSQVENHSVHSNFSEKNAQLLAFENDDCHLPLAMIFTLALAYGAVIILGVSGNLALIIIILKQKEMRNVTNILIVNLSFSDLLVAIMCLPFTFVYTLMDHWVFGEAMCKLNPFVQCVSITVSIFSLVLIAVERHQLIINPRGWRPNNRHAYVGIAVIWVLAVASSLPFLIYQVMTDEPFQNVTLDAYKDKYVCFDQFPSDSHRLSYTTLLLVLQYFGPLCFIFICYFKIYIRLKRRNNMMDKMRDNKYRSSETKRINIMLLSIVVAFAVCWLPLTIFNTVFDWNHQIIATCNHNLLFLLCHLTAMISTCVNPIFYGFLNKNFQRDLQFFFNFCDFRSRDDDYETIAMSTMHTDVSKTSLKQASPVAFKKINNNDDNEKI

[5] = molecular target: T3, Neuropeptide Y receptor type 5 (Mus musculus, UniProt O70342); assay: Displacement of [125I]-PYY(1 to 36 residues) from mouse Y5R expressed in HEK293 cell membranes after 2 hrs by scintillation proximity assay
T3 sequence (O70342 whole entry): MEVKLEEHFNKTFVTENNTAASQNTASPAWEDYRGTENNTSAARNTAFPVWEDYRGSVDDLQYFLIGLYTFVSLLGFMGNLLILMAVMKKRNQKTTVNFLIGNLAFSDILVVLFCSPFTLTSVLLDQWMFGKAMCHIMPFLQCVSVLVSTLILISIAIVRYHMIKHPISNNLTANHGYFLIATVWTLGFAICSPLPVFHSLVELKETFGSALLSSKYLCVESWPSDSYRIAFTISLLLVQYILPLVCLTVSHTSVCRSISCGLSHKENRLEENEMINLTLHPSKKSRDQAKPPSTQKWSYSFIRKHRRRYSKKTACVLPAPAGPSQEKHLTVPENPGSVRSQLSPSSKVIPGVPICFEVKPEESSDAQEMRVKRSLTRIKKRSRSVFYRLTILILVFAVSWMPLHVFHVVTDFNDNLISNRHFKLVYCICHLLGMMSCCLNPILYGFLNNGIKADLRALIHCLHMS

[6] = molecular target: T2, Neuropeptide Y receptor type 1; assay: Displacement of [125I]-PYY(1 to 36 residues) from human Y1R expressed in BHK-21 cell membranes after 2 hrs by scintillation proximity assay
[7] = Displacement of [125I]-PYY(1 to 36 residues) from mouse Y1R expressed in HEK293 cell membranes after 2 hrs by scintillation proximity assay
[8] = molecular target: Neuropeptide Y receptor type 4 (Mus musculus, UniProt Q61041); assay: Displacement of [125I]-PP from mouse Y4R expressed in HEK293 cell membranes after 2 hrs by scintillation proximity assay
Chain of Neuropeptide Y receptor type 4 (Q61041 whole entry): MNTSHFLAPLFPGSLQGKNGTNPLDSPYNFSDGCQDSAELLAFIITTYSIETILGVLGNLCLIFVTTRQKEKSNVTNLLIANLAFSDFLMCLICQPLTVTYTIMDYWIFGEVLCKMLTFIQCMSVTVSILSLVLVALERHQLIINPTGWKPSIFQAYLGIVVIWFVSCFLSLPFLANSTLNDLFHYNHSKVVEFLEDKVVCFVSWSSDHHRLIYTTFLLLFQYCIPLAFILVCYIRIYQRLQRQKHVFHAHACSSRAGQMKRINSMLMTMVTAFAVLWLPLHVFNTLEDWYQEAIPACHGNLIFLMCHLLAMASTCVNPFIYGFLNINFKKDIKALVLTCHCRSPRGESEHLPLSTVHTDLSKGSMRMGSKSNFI

Chain of Dipeptidyl peptidase 4 (P22411 whole entry, the tested form may be a part): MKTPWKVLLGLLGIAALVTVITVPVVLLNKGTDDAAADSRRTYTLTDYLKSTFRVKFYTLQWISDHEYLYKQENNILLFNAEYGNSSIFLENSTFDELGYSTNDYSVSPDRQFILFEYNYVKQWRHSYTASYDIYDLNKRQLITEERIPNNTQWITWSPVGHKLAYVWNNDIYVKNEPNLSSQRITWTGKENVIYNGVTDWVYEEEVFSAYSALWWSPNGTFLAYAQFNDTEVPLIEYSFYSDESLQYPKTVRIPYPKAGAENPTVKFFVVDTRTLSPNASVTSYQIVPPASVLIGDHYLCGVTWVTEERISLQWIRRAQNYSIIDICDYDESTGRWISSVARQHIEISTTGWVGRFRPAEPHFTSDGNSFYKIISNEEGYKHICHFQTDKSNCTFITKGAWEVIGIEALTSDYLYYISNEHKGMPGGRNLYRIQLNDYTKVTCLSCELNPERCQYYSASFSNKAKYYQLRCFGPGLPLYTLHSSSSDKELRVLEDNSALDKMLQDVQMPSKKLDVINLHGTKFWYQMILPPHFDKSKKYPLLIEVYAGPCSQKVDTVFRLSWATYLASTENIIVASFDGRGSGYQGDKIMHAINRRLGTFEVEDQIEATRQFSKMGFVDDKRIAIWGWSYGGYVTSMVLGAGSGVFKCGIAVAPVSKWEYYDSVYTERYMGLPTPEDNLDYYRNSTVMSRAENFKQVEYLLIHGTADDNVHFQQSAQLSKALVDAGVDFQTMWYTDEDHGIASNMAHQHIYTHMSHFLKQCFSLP

Row | Structure (SMILES) | t1/2 (Dipeptidyl peptidase 4) | Ki [1] | EC50 ([2]; read-out: EC50) | EC50 ([2]; read-out: pEC50 (converted)) | IC50 [3] | pIC50 [3] | EC50 ([4]; read-out: EC50) | EC50 ([4]; read-out: pEC50 (converted)) | EC50 [5] | Ki [6] | IC50 [7] | pIC50 [7] | EC50 [8]
1 | CC[C@H](C)[C@H](NC(=O)[C@H](Cc1ccccc1)NC(=O)[C@H](CCC(=O)O)NC(=O)[C@H](CCCCN)NC(=O)[C@H](C)NC(=O)[C@H](C)NC(=O)[C@H](CCC(N)=O)NC(=O)CNC(=O)[C@H](CCC(=O)O)NC(=O)[C@H](CC(C)C)NC(=O)[C@H](Cc1ccc(O)cc1)NC(=O)[C@H](CO)NC(=O)[C@H](CO)NC(=O)[C@@H](NC(=O)[C@H](CC(=O)O)NC(=O)[C@H](CO)NC(=O)[C@@H](NC(=O)[C@H](Cc1ccccc1)NC(=O)[C@@H](NC(=O)CNC(=O)[C@H](CCC(=O)O)NC(=O)[C@H](C)NC(=O)[C@@H](N)Cc1c[nH]cn1)[C@@H](C)O)[C@@H](C)O)C(C)C)C(=O)N[C@@H](C)C(=O)N[C@@H](Cc1c[nH]c2ccccc12)C(=O)N[C@@H](CC(C)C)C(=O)N[C@H](C(=O)N[C@@H](CCCCN)C(=O)NCC(=O)N[C@@H](CCCN=C(N)N)C(=O)NCC(=O)O)C(C)C | 46 min | – | – | – | – | – | – | – | – | – | – | – | –
2 | CC[C@H](C)[C@H](NC(=O)[C@H](Cc1ccc(O)cc1)NC(=O)[C@H](CCCNC(=N)N)NC(=O)[C@H](CCCNC(=N)N)NC(=O)[C@H](CC(C)C)NC(=O)[C@H](CC(=O)O)NC(=O)[C@H](C)NC(=O)[C@H](C)NC(=O)[C@H](Cc1ccc(O)cc1)NC(=O)[C@H](CCC(N)=O)NC(=O)[C@H](C)NC(=O)[C@H](CCSC)NC(=O)[C@H](CCC(N)=O)NC(=O)[C@H](CCC(=O)O)NC(=O)[C@@H]1CCCN1C(=O)[C@@H](NC(=O)[C@H](C)NC(=O)[C@H](CC(N)=O)NC(=O)[C@H](CC(=O)O)NC(=O)CNC(=O)[C@@H]1CCCN1C(=O)[C@H](Cc1ccc(O)cc1)NC(=O)[C@@H](NC(=O)[C@@H]1CCCN1C(=O)[C@H](CCC(=O)O)NC(=O)[C@H](CC(C)C)NC(=O)[C@@H]1CCCN1C(=O)[C@H](C)N)C(C)C)[C@@H](C)O)C(=O)N[C@@H](CC(N)=O)C(=O)N[C@@H](CCSC)C(=O)N[C@@H](CC(C)C)C(=O)N[C@H](C(=O)N[C@@H](CCCNC(=N)N)C(=O)N1CCC[C@H]1C(=O)N[C@@H](CCCNC(=N)N)C(=O)N[C@@H](Cc1ccc(O)cc1)C(=O)O)[C@@H](C)O | – | 5000 nM | > 30 nM | > 31.6 nM | > 1000 nM | < 6 | > 30 nM | > 31.6 nM | 2.5 nM | 50 nM | 10 nM | 8 | 0.1 nM

— ChEMBL document CHEMBL4261636, “Design of Y2 Receptor Selective and Proteolytically Stable PYY3-36 Analogues” (J Med Chem, 2018)
